# Hits are enriched below; roughly 4.7% of the tested compounds scored in any of these assays.
# aSyn UTR inh: 5' untranslated region of α-synuclein, MLPCN primary screen; alpha-synuclein 5'UTR reporter, inhibitor activity; inhibition, % (tested at 7.5 µM); AID 1813; 0.82% of 300,000 active; in the data active = inhibition above about 60%;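 note: H4 neuroglioblastoma cells stably carrying SNCA 5'UTR luciferase fusion; 0% = DMSO wells and 100% = positive control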
# VIM-2 inhibitor: blocks Pseudomonas aeruginosa VIM-2 metallo-beta-lactamase | purified VIM-2, nitrocefin hydrolysis, epi-absorbance fluorescence | inhibition, % at 5.6 µM | 0.89% of 290,000 active;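 active = inhibition above the mean of all tested compounds plus 3 SD, cutoff set per screening run, cut at about 7.5% in these data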;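 note: red hydrolysis product quenches plate fluorescence so inhibitors raise well fluorescence; 0% = enzyme with DMSO and 100% = DMSO without enzyme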
# Mdm2 MdmX PPI: disrupts the human Mdm2-MdmX interaction; O15151+Q00987; SaOS-2 split-luciferase Mdm2/MdmX complementation, luminescence; inhibition, % at 8 µM; 3% of 330,000 active; AID 485346;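 active = inhibition of at least 50% at 8 µM in the primary screen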
# 697 NFkB inh: inhibitors of the PMA/ionomycin-induced NF-kB reporter in 697 B cells; 697 B-cell NF-kB luciferase reporter, 16 h; inhibition, % at 4 µM; 0.33% of 330,000 active; in the data active = inhibition above about 35%
# IMP-1 inhibitor: blocks Pseudomonas aeruginosa IMP-1 metallo-beta-lactamase. purified IMP-1, nitrocefin hydrolysis, epi-absorbance fluorescence. inhibition, % at 5.6 µM. 0.45% of 290,000 active. AID 1556;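 active = inhibition above the mean plus 3 SD of all compounds in the same screening run, cut at about 4.5% in these data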;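 note: 0% = IMP-1 with DMSO and 100% = DMSO wells lacking enzyme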
#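 assay system = purified recombinant IMP-1 metallo-beta-lactamase enzyme | schedule = 15 min preincubation plus 25 min reaction at 25 °C | signal = Epi-absorbance fluorescence, 480 nm excitation, 530 nm emission | read-out basis = percent inhibition from optical density relative to buffer-blank wells | controls = IMP-1 with DMSO as 0%, enzyme-free DMSO as 100%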
# Jurkat NFkB inh: lowers PMA/ionomycin-induced NF-kB signal in Jurkat cells; AID 435003; inhibition, % at 4 µM; PMA/ionomycin-induced NF-kB luciferase reporter, luminescence; 0.53% of 330,000 active; in the data active = inhibition above about 50%
# Mdm2 MdmX conf: human Mdm2/MdmX binding inhibition, confirmed; inhibition, % at 8 µM; 55% of 10,000 active; AID 489028; luminescent assay; shares compounds with Mdm2 MdmX PPI; in the data active = inhibition above about 40%
# Full FLuc ctr: full-length luciferase inhibition in Mdm2/MdmX counter-screen | shares compounds with Mdm2 MdmX PPI | inhibition, % at 8 µM | SaOS-2 full-length luciferase counterscreen, luminescence | AID 504607 | 77% of 6,200 active;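 active = mean inhibition at 8 µM reaching about 37%, which flags the compound as non-specific, limit read from the data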;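 note: p53-null SaOS-2 cells with luciferase driven by a doxycycline-inducible promoter; compound on cells about two nights before reading with doxycycline added after day one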
# The depositor's hits bear a star; ? = inconclusive; / = no result shown.
SMILES,aSyn UTR inh,VIM-2 inhibitor,Mdm2 MdmX PPI,697 NFkB inh,IMP-1 inhibitor,Jurkat NFkB inh,Mdm2 MdmX conf,others
CCCN(c1ccc(C(=O)OC)cc1)S(=O)(=O)c1ccccc1,-20,-3,13,7,-2,4,/,
Cc1ccccc1N1CC(=O)N(c2ccccc2C)CC1=O,8,-3,-3,6,-3,-17,/,
CCCCN(C)CCCNC(=O)c1cn(CC)c2ccc(S(=O)(=O)N3CCc4ccccc4C3)cc2c1=O,18,-1,54*,-8,-3,-14,24,
Cc1ccc(C)c(Sc2ccc(NC(=O)CCl)cc2)c1,-14,1,67*,-132,0,23,30,
CN(Cc1ccccc1)c1ncnc2ccc(Br)cc12,11,-1,57*,-24,-2,-13,49*,Full FLuc ctr=39*
Cc1nnc(-c2ccccc2)c(=O)n1/N=C/c1c(O)ccc2ccccc12,83*,-4,54*,-31,-1,10,57*,Full FLuc ctr=31
COc1ccc(S(=O)(=O)N2c3ccc(F)cc3CCC2C)cc1 (configuration not stated),112*,/,59*,7,/,40,63*,Full FLuc ctr=97*
Nc1ccc(N=Nc2ccc(N)cc2)cc1,-8,-3,-73,-246,-3,-96,/,
Cc1cnc(NC(=O)C2CC(=O)N(c3ccc4c(c3)OCCO4)C2)s1 (configuration not stated),/,/,22,-3,/,0,/,
CCOC(=O)c1cnc(SCC(=O)Nc2cc(OC)cc(OC)c2)nc1N,20,-2,34,1,0,25,/,
O=C(Nc1ccc(Br)c(C(F)(F)F)c1)c1ccccc1,-90,-3,-11,-40,-5,-33,/,
CN(C)C(=O)CSc1cccc2cccnc12,14,0,70*,-19,-1,4,-3,
COc1cccc(N/C=C/C(=O)c2ccc(Br)cc2)c1,-117,1,-170,-192,0,-132,/,
COc1cc2ccccc2cc1C(=O)N1CCc2ccccc21,/,/,46,-18,/,21,/,
C[C@@H]1CN([C@H](C)CO)C(=O)c2cc(NC(=O)Nc3cccc4ccccc34)ccc2O[C@H]1CN(C)Cc1ccc(C(F)(F)F)cc1,/,/,56*,5,/,-9,29,Full FLuc ctr=81*
O=C(Nc1cccc(C(F)(F)F)c1)Nc1ccc(N2CCCC2)c(S(=O)(=O)Nc2ccccc2Cl)c1,93*,1,99*,2,-1,-27,97*,Full FLuc ctr=57*
COc1ccc(C(=O)c2c(C(F)(F)F)oc3c2C(=O)c2ccccc2C3=O)cc1OC,111*,-3,86*,-26,0,32,71*,Full FLuc ctr=6
COc1ccccc1-c1sc2cc3c(cc2c1C#CCO)OCO3,/,/,-3,-29,/,-4,/,
Cc1onc(-c2ccccc2Cl)c1C(=O)O/N=C(\N)c1ccccc1,-34,-1,100*,-7,-2,22,92*,Full FLuc ctr=112*
CCOC(=O)c1c(C)nc2sc(C(N)=O)c(N)c2c1-c1ccccc1,16,-2,13,-23,0,-5,/,
CC(=O)N1CCN(C(=O)c2ccc(C(=O)c3ccccc3)cc2)CC1,1,-2,13,1,-3,-4,/,
Cc1onc(-c2ccccc2Cl)c1C(=O)Nc1sc2c(c1C#N)CCC2,18,0,2,-2,-2,-2,/,
CCCCCCc1cc2cc(C(=O)OCC)c(=O)oc2cc1O,7,-1,64*,7,-2,1,11,
COc1ccc2c(c1)OC[C@H]1[C@H]2N2C(=O)c3cc(F)ccc3NC(=O)[C@@]2(C)[C@H]1c1ccccc1,/,/,44,18,/,4,/,
COc1ccc(C(=O)O/N=C(\N)c2ccccn2)cc1,?,-3,97*,-128,-3,37,94*,Full FLuc ctr=24
SMILES,aSyn UTR inh,VIM-2 inhibitor,Mdm2 MdmX PPI,697 NFkB inh,IMP-1 inhibitor,Jurkat NFkB inh,Mdm2 MdmX conf,others
O=C(CNCC1CCCCC1)Nc1ccc(OC(F)(F)F)cc1,-14,-2,-16,17,-2,-2,/,
CC1(C)C(=O)NCCN1C(=O)CCCC(=O)O,-13,0,13,-1,-3,9,/,
CCCCN(C)C(=S)Nc1ccc2nc3n(c(=O)c2c1)CCCCC3,-38,-3,15,5,-3,10,/,
COc1ccc(C(=O)NC(=S)NNC(=O)c2ccc(C)cc2)cc1,2,/,49,-24,/,-27,/,
Cc1ccc(CN2C(=O)c3ccccc3Sc3ccc(C(=O)NCCN4CCOCC4)cc32)cc1,-10,3,52*,-4,-1,0,54*,Full FLuc ctr=69*
Cc1ccc(NC(=S)NCc2ccc3[nH]c4c(c3c2)CCCC4)cc1,30,1,72*,-63,-1,-20,8,
Cc1nn(CCCC(=O)NCCc2ccc(Cl)cc2)c(=O)c2nn(-c3ccccc3)c(C)c12,24,-1,48,6,-2,15,/,
COc1ccc2c(-c3ccc(OCCN4CCOCC4)cc3)c(-c3ccccc3OC)sc2c1,/,/,7,-11,/,/,/,
CC(=O)c1nn(-c2cccc(Br)c2)cc1C(=O)c1ccc(Cl)cc1,25,2,53*,0,-1,-6,14,
O=C(NCCCNC(=O)c1ccccn1)c1ccc(F)cc1,0,-3,14,11,-3,15,/,
Cc1ccccc1NC(=O)c1ccc(-c2ccc(Cl)cc2Cl)o1,-37,0,27,-4,-1,-13,/,
Oc1ccccc1-c1nc(NCCN2CCOCC2)c2ccccc2n1,-29,3,45,12,2,-10,/,
CC(=O)c1c(-c2ccccc2)[nH]c2ccccc12,-51,0,52*,-14,1,16,33,
CC1CN(C(=O)C2CC(=O)N(c3ccc(Cl)cc3)C2)CC(C)O1 (configuration not stated),0,1,6,0,0,-12,/,
COc1ccc2nc(C)cc(Nc3ccc(C)cc3)c2c1,27,4,18,-24,2,0,/,
CCCOc1ccccc1N/C(=N/c1nc(C)cc(C)n1)NC(=O)COc1ccc(OC)cc1,10,-5,56*,10,-2,6,19,
